STEP inh: STEP phosphatase inhibitors, primary screen, biochemical, fluorescence intensity, uHTS; Tyrosine-protein phosphatase non-receptor type 5 (Homo sapiens), P54829; recombinant STEP, OMFP fluorogenic substrate; inhibition, % at 20 µM; 0.25% of 360,000 active; AID 588621, 2011;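 active = inhibition at 20 µM, scaled per plate between control wells, above about 37%, limit read from the data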;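 also: 0% = DMSO with enzyme and substrate and 100% = substrate only without enzyme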
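System: STEP (striatal-enriched tyrosine phosphatase) enzyme, cell-free; medium: Bis-Tris pH 6.0 buffer with DTT, detergent; dosing: 20 µM, 1% DMSO; times: reaction 20 min, ambient temperature; detection: fluorescence, 480/540 nm; read-out basis: normalized % inhibition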
DNMT1 inh: human DNMT1 methyltransferase inhibitors, primary screen, biochemical, molecular beacon, fluorescence, HinP1I cleavage, uHTS. AID 588458, 2011. inhibition (reported as % activation of signal), % at 10 µM. DNA (cytosine-5)-methyltransferase 1 (Homo sapiens), P26358. 0.83% of 360,000 active; in the data active = inhibition above about 50%
CSN deneddyl inh: inhibitors of CSN-mediated cullin deneddylation, primary screen, biochemical, fluorescence polarization, uHTS; Purified CSN, SCF-Nedd8-OG deneddylation; inhibition, % at 12.5 µM; 0.38% of 360,000 active; AID 651999, 2013;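 active = pattern-corrected inhibition above about 35%, with an unprinted fluorescence ratio check between 0.5 and 1.5, limit read from the data, passing the limit was not always enough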;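 also: 0% = enzyme with substrate and 100% = substrate without enzyme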
Target sequence (Q92905 whole entry, looked up, one chain of several): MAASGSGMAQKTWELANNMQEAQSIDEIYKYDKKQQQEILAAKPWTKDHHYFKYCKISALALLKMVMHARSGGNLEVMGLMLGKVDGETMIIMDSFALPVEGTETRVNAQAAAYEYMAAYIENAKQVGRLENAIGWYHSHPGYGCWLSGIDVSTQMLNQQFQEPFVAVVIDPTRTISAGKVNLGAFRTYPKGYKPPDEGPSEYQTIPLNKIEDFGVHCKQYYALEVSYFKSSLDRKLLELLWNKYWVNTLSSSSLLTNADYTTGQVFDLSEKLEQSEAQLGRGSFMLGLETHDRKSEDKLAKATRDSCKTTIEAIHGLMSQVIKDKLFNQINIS
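assay system = purified human Csn5 enzyme expressed in HEK293T cells | amount = 0.24 nM enzyme | buffer or medium = Tris/NaCl/DTT buffer, pH 7.5 | reagent = 10 nM SCFSkp2-Nedd8OG | compound = one concentration, 12.5 µM, 0.25% DMSO | times = 90 min reaction at room temperature | signal = FP | read-out basis = % inhibition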
LMPTP inh: LMPTP phosphatase inhibitors, primary screen, biochemical, fluorescence intensity, uHTS. inhibition, % at 20 µM. recombinant LMPTP-A, OMFP fluorogenic substrate. Low molecular weight phosphotyrosine protein phosphatase (Homo sapiens), P24666. 0.22% of 360,000 active;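 active = compounds that cut the enzyme signal by at least half of the control window in the single-dose screen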;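 also: plate controls were DMSO wells with enzyme plus substrate for no effect and substrate without enzyme for full effect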
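test system = LMPTP-A | amount = 0.625 nM LMPTP-A final | reagent = fluorogenic phosphatase substrate OMFP at 400 µM final | incubation = 50 min at room temperature | benchmarks = no-enzyme low control, uninhibited high control | medium = Bis-Tris pH 6.0, DTT, detergent | signal = fluorescence intensity of OMFP turnover product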
Scp1 inh: Scp-1 phosphatase inhibitors, primary screen, biochemical, colorimetric, uHTS | inhibition, % at 20 µM | AID 493091, 2011 | 0.88% of 340,000 active | Recombinant Scp1, phosphopeptide, malachite green phosphate absorbance;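 active = inhibition above about 50% at 20 µM, limit read from the data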;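 also: plate controls were DMSO wells with enzyme for no effect and wells lacking enzyme for full effect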
Target sequence (Q9GZU7 76-261 limits assumed): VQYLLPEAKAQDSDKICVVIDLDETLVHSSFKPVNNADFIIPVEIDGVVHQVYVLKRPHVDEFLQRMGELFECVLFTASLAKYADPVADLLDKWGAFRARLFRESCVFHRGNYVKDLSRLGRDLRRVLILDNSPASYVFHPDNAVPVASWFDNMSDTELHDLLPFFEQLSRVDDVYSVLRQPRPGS
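System: SCP-1 catalytic domain; Reagent: Phospho 17-mer peptide substrate; Doses: one concentration, 20 µM, with 1.0% DMSO; Incubation: 45 min room-temperature reaction, 5 min colour, 30 min stabiliser; Signal: Phosphate-binding colour reagent, absorbance read at 630 nm.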
SUMO1-SIM PPI: modulators of SUMO1 protein-protein interactions, primary screen, biochemical, uHTS | Small ubiquitin-related modifier 1 (Homo sapiens), P63165 | SUMO1 binding to a labelled peptide, TR-FRET, 1 h | 0.33% of 360,000 active | inhibition, % at 20 µM; in the data active = inhibition above about 37%
Target sequence (P63165 whole entry, looked up): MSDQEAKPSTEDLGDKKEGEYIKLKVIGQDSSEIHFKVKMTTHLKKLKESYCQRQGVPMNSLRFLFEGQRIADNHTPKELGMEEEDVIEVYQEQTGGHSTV
Numbers without * were called inactive; x = no result shown. Only some compounds are listed: those with a hit (about 2% of all), similar ones and a draw of the others.

SMILES	STEP inh	DNMT1 inh	CSN deneddyl inh	LMPTP inh	Scp1 inh	SUMO1-SIM PPI
Cc1cc(OCC(=O)NCc2cccnc2)c2c(C)c(C)c(=O)oc2c1	-2	4	0	1	-3	-13
c1ccc(CSc2nnc(-c3ccco3)o2)cc1	0	4	-6	0	-10	44*
c1ccc(-c2cn3ccccc3n2)cc1	-1	3	-1	3	-4	0
COCCNC(=S)N/N=C(\C)c1ccc(OC)cc1	-2	4	-4	-1	-5	-2
O=C(NCCc1ccccc1)c1ccc2nc(-c3ccco3)c(-c3ccco3)nc2c1	6	105*	44	59*	77*	27
C[n+]1ccc(/C=C/c2cccs2)cc1	0	0	2	-3	29	-23
O=C(O)c1cccc(-n2c(/C=C/c3ccccc3)nc3ccccc3c2=O)c1	0	2	2	0	-2	-11
COc1ccc(CCNC(=O)CCC(=O)N2CCOc3ccc(Cl)cc32)cc1OC	1	1	2	-1	2	1
O=C1c2ccccc2NC(c2ccc(Br)s2)N1O (stereo not drawn)	x	x	x	x	-4	x
COc1ccc2oc(=Nc3ccc(C(=O)O)cc3)c(C(=O)NCc3ccco3)cc2c1	-3	4	1	1	-9	65*
CCOc1ccc(Br)cc1/C=N/O	4	3	-1	0	-2	-5
O=C1/C(=C/C=C/c2ccco2)SC(=S)N1NS(=O)(=O)c1ccccc1	43*	87*	62	62*	82*	112*
Nc1c(C(=O)NCc2ccccc2)c2nc3ccccc3nc2n1CCCN1CCOCC1	3	47	5	-4	-4	43*
CCC(CO)Oc1cc(NC(=O)c2ccc(N)cc2)c2ncn(C(C)C)c2c1 (stereo not drawn)	-2	-7	23	2	5	102*
CC(=O)N1CCN(C(=O)c2cccc(S(=O)(=O)N3CCOCC3)c2)CC1	0	3	-6	-1	-1	2
COc1ccccc1-c1noc2c1C(=O)N(Cc1cn(-c3ccccc3)nn1)CC2	-1	-4	0	1	x	3
O=C(C[C@@H]1C/C=C\C[C@H](Cc2ccc(F)cc2)C(=O)OC[C@@H](c2ccccc2)NC1=O)NCCO	3	7	-1	3	4	2
COc1ccc(/C=C2\Oc3cc(OC(=O)N4CCOCC4)ccc3C2=O)c(OC)c1	-1	-1	44*	3	-14	-15
S=c1[nH]nc(-c2ccc3ccccc3n2)o1	1	3	113*	0	9	1
O=C(COc1ccc2c(-c3ccccc3)cc(=O)oc2c1)Nc1cccnc1	10	47	49*	11	-1	23
O=C(Nc1nnc(CCc2ccccc2)s1)c1cccc(F)c1	0	4	1	0	1	2
CCN1CCN(C(=S)Nc2ccc(Cl)c(Cl)c2)CC1	4	0	2	-3	-2	2
Cc1cccn2cc(-c3ccc4c(c3)NC(=O)CO4)nc12	2	0	4	37	3	2
C=CC(=O)Nc1cccc(Oc2ccnc(Nc3ccc(N4CCN(C)CC4)cc3)n2)c1	5	-48	7	0	7	3
CN1CCN(C(=O)CN(c2ccccc2)S(=O)(=O)N(C)C)CC1	x	x	x	x	-6	x
SMILES	STEP inh	DNMT1 inh	CSN deneddyl inh	LMPTP inh	Scp1 inh	SUMO1-SIM PPI
O=Nc1c(-c2c(O)[nH]c3cc(Br)ccc23)[nH]c2ccccc12	5	-30	-2	6	-14	44*
O=[N+]([O-])c1cccc2c(S(=O)(=O)N3CCOCC3)cccc12	59*	14	2	21	32	-25
C#CCOCCOCCOCCNc1nc(N2CCN(C(=O)[C@H](CCC(=O)O)n3cc(C(N)CO)nn3)CC2)nc(N2CCN(C(=O)[C@H](Cc3cc4ccccc4[nH]3)n3cc(C(N)[C@H](C)CC)nn3)CC2)n1 (stereo partly drawn)	0	-11	4	0	6	-22
Cc1ccc(OCc2nnc(SCC(N)=O)n2N)cc1	-3	-1	-5	-1	-4	44*
CNC(=S)N/N=C/c1ccc(-c2ccc(C(=O)O)cc2)o1	4	13	6	2	52*	2
CC(CCCN1CCCC1)Nc1ccnc2cc(Cl)ccc12 (stereo not drawn)	-6	9	4	76*	-15	-42
NC(=O)c1ccsc1NC(=O)COC(=O)c1cc(=O)[nH]c2ccccc12	-1	2	13	6	4	49*
CCC(=O)c1ccc(OCC(=O)Nc2nc(-c3cccnc3)cs2)cc1	12	41	12	4	39	46*
O=C(NCc1ccco1)c1cccc2c1C(=O)c1ccc(N3CCC(Cc4ccccc4)CC3)cc1S2(=O)=O	-6	6	14	4	2	-23
Cc1cc(NC(=O)/C(C#N)=C\c2ccc(-c3ccc(SC(F)F)cc3)o2)n(-c2ccccc2)n1	-1	21	81*	0	-12	-1
O=C1C=C(Nc2ccccc2C(=O)O)c2ccccc2C1=O	6	55*	17	8	17	21

Screening results from PubChem BioAssay.
